Compound activity (PubChem)
SENP1 inh: blocks the human SENP1 SUMO protease catalytic domain | recombinant SENP1 catalytic domain, CyPet-SUMO1-YPet FRET cleavage | inhibition, % at 10 µM | actives 0.21% (n = 360,000) | AID 624204;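 active means inhibition at least 30% at 10 µM, raw YFP signal under a set limit, fluorescence ratio 0.5 to 1.5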;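 further: 0% = enzyme with DMSO and 100% = no enzyme wells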
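Material – human SENP1 catalytic domain · Input – SENP1 enzyme, 20 pM final · Compound dosing – single concentration of 10 µM compound, 0.5% DMSO final · Timing – enzyme reaction for 50 min at room temperature, dark · Measured by – FRET fluorescence in CFP and YFP emission channels · Control set – no-enzyme wells low, DMSO-plus-enzyme wells high control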
SENP7 block: SENP7 protease inhibition; Q9BQF6; recombinant SENP7, Z-RLRGG-aminoluciferin luminescence, 40 min; inhibition, % at 5 µM; actives 1.5% (n = 330,000); AID 434973;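 active means inhibition above about 50% at the single test dose, limit read from the data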;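 further: plate controls were DMSO with enzyme for no effect and no enzyme buffer wells for full effect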
Target sequence (Q9BQF6 706-1050 limits assumed): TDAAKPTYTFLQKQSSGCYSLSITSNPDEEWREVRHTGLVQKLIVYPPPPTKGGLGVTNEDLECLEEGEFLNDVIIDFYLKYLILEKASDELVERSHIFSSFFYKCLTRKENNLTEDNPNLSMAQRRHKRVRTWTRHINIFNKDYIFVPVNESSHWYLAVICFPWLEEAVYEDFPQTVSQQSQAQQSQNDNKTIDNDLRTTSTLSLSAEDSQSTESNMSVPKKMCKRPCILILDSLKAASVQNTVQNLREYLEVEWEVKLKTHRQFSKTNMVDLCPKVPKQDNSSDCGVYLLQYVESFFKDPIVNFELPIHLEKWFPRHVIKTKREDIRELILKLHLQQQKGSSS
SENP8 block-1: inhibitors of human SENP8 protease. Q96LD8. recombinant SENP8, Nedd8 substrate fluorescence. inhibition, % at 20 µM. actives 0.64% (n = 360,000); in the data active means inhibition mostly above about 40%, no sharp cut-off; inactive means mostly below about 27%
Target sequence (Q96LD8 whole entry, looked up): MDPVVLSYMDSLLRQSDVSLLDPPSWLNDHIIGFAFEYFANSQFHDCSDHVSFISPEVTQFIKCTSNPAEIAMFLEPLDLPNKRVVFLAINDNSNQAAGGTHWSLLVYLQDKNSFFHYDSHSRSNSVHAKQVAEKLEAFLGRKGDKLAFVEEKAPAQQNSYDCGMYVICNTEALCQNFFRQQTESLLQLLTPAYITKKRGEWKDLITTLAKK
SENP8 block-2: SENP8 protease inhibition; Q96LD8; purified SENP8, Z-RLRGG-aminoluciferin cleavage, luminescence; AID 2540; actives 1.2% (n = 330,000); inhibition, % at 10 µM; in the data active means inhibition above about 50%
SENP6 inh: blocks the human protease SENP6; Q9GZR1; Recombinant SENP6 catalytic domain, aminoluciferin luminescence; inhibition, % at 10 µM; actives 1.8% (n = 330,000);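 active means inhibition above about 50% at the single tested dose, limit read from the data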;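 further: plate controls were DMSO wells with enzyme for no effect and DMSO wells lacking enzyme for full effect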
* = called active by the depositor. A selection: hits, their analogues and other compounds. The true share with any hit is near 2.5%.

COc1cccc(/C=N/N=C(\N)c2nonc2N)c1O was read as SENP1 inh 2.2, SENP7 block 78.3*, SENP8 block-1 17.8, SENP8 block-2 14.8 and SENP6 inh 21.3.
Screening CCN1C(=O)C(=Cc2cccc(OC)c2Oc2ccc([N+](=O)[O-])cc2[N+](=O)[O-])SC1=S returned SENP1 inh 0.2, SENP7 block 54.5*, SENP8 block-1 33.4, SENP8 block-2 94.6* and SENP6 inh 81.4*.
Screening COc1ccccc1C(C)NC(=O)c1ccc(NC(=O)CC2SC(N3CCCC3)=NC2=O)cc1 (stereo not given) returned SENP1 inh 2.2, SENP7 block 6.2, SENP8 block-1 -2.1, SENP8 block-2 -0.7 and SENP6 inh -5.2.
`CC(=O)N(C1=C(N)C(=O)c2ccccc2C1=O)c1ccccc1` gave SENP1 inh 1.7, SENP7 block 19.4, SENP8 block-1 61.5*, SENP8 block-2 24.1 and SENP6 inh 26.2.
Screening NC(COCc1ccccc1)c1csc(NC(=O)Nc2cccc(C(F)(F)F)c2)n1 (stereo not given) returned SENP1 inh 0.6 and SENP8 block-1 13.7.
For Cc1[nH]n(-c2ccccc2)c(=O)c1C(C[N+](=O)[O-])c1ccccc1Cl (stereo not given) the results were SENP1 inh 2.1, SENP7 block 46.8, SENP8 block-1 64.3*, SENP8 block-2 -0.2 and SENP6 inh 19.1.
For O=C(NCC1CCCCC1)c1ccc(F)cc1Cl the results were SENP1 inh -0.3, SENP7 block -0.3, SENP8 block-1 19.3, SENP8 block-2 7.1 and SENP6 inh -7.0.
Screening COC/C=C/C1=CC2=CC(=O)C(C)(OC(=O)c3cnc4ccccc4n3)C(=O)C2=CN1CC1CC1 (stereo not given) returned SENP1 inh -13.4, SENP7 block 17.6, SENP8 block-1 44.0*, SENP8 block-2 -2.7 and SENP6 inh 8.2.
For O=C(Oc1ccc(-c2cnc3ccccc3n2)cc1)c1cccc([N+](=O)[O-])c1 the results were SENP1 inh 0.6, SENP7 block 0.8, SENP8 block-1 -63.6, SENP8 block-2 13.6 and SENP6 inh 23.7.
For C=CCN1C(=O)/C(=C/c2ccsc2)SC1=S the results were SENP1 inh 2.9, SENP7 block -8.1, SENP8 block-1 46.5*, SENP8 block-2 -14.7 and SENP6 inh -8.8.
CC(=O)c1ccc(NC(=S)Nc2cccc3ccccc23)cc1 was read as SENP1 inh -4.9, SENP7 block 52.9*, SENP8 block-1 -389.7, SENP8 block-2 64.5* and SENP6 inh 91.2*.
Screening O=C(c1ccc(NC(=O)C2(c3ccccc3)CCCC2)cc1)N1CCOCC1 returned SENP1 inh 1.7, SENP7 block -6.3, SENP8 block-1 15.7, SENP8 block-2 1.4 and SENP6 inh -48.8.
For COc1ccc(S(=O)(=O)N2CCN(C(=O)c3ccco3)CC2)cc1C(C)(C)C the results were SENP1 inh 2.0, SENP7 block -1.9, SENP8 block-1 14.6, SENP8 block-2 2.1 and SENP6 inh 4.9.
For CCOC(=O)c1c2c(n(-c3ccc(OC)cc3)c1C)C(=O)C(=O)c1ccccc1-2 the results were SENP1 inh 3.1 and SENP8 block-1 110.3*.
Screening O=C(Cc1ccccc1Cl)NC1(O)C(=O)c2ccccc2C1=O returned SENP1 inh 2.3, SENP7 block 4.0, SENP8 block-1 67.3*, SENP8 block-2 12.2 and SENP6 inh 37.9.
O=C(Nc1cc(S(=O)(=O)N2CCCCC2)ccc1N1CCCCC1)C1CC1 was read as SENP1 inh 2.4, SENP7 block -6.1, SENP8 block-1 -1.1, SENP8 block-2 -0.3 and SENP6 inh 9.4.
COc1ccc(S(=O)(=O)n2ccc(-c3cnc(-c4ccccc4)s3)n2)cc1 was read as SENP1 inh 0.9, SENP7 block -1.4, SENP8 block-1 -380.9, SENP8 block-2 -2.1 and SENP6 inh 10.1.
CCCC/C(O)=C1\C(=O)CC(C)(C)CC1=NCCCCCC(=O)O was read as SENP1 inh -2.7, SENP7 block 2.4, SENP8 block-1 5.0, SENP8 block-2 -5.7 and SENP6 inh -20.4.
For Cc1ccc(NC(=S)Nc2cccc3ccccc23)cc1F the results were SENP1 inh -24.1, SENP7 block 48.6, SENP8 block-1 -389.2, SENP8 block-2 89.1* and SENP6 inh 93.5*.
Screening CC(CCC(C)C(C)(C)C)[C@@H]1CC[C@H]2C3C[C@H](OS(O)(=S)=S)[C@H]4C[C@H](OS(O)(=S)=S)[C@@H](OS(O)(=S)=S)C[C@]4(C)[C@H]3CC[C@]12C (stereo not given in full) (tested in a mixture with another compound) returned SENP1 inh -8.0, SENP7 block 7.7, SENP8 block-1 1.1, SENP8 block-2 53.8* and SENP6 inh -2.5.
For Oc1cccc(C=NCc2ccccc2)c1O the results were SENP1 inh 4.7, SENP7 block 17.3, SENP8 block-1 54.2*, SENP8 block-2 14.1 and SENP6 inh 0.1.
For Cn1cc(/C=C2\SC(=S)N(NC(=O)c3ccccc3Cl)C2=O)c2ccccc21 the results were SENP1 inh -27.1 and SENP8 block-1 43.9*.
O=C1NC(=S)SC1=Cc1ccc(F)cc1 was read as SENP1 inh -0.5 and SENP8 block-1 28.2.
Screening CCOc1cccc(CNc2ccc(O)cc2)c1OCc1ccc(Cl)cc1Cl returned SENP1 inh 1.8, SENP7 block 8.1, SENP8 block-1 68.9*, SENP8 block-2 2.9 and SENP6 inh 0.8.
For CCOC(=O)N1CCN(C2=C(NS(=O)(=O)c3ccc(Br)cc3)C(=O)c3ccccc3C2=O)CC1 the results were SENP1 inh 2.5 and SENP8 block-1 53.9*.
`COc1ccccc1OCCCCNC(C)(C)C` gave SENP1 inh 0.3, SENP7 block -7.1, SENP8 block-1 10.2, SENP8 block-2 3.1 and SENP6 inh -24.9.
For CC(=O)Nc1ccc(NC(=O)C(Cc2ccccc2)NC(=O)C2CCC(C)CC2)cc1 (stereo not given) the results were SENP1 inh 5.2, SENP7 block -3.5, SENP8 block-1 7.8, SENP8 block-2 -1.5 and SENP6 inh 16.2.
For CC(=O)Nc1cccc(NC(=O)c2oc3ccccc3c2C)c1 the results were SENP7 block 54.1*, SENP8 block-2 23.1 and SENP6 inh 38.6.
For O=C1C(NS(=O)(=O)c2ccc(Cl)cc2)=C(N2CCCCC2)C(=O)c2ccccc21 the results were SENP1 inh 0.5, SENP7 block 32.7, SENP8 block-1 45.9*, SENP8 block-2 9.0 and SENP6 inh 49.4.
COc1ccc(Cl)cc1/C=C/c1ccc2cccc(O)c2n1 was read as SENP1 inh 2.0, SENP7 block -6.3, SENP8 block-1 -68.1, SENP8 block-2 -9.2 and SENP6 inh -4.5.
